A short description of series [1]: Metabolic stability in male CD-1 mouse liver microsomes assessed as half life at 2 uM incubated for 60 min in the presence of NADPH by LC-MS/MS analysis. The class given is ADME, Microsome. The method in brief:
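Male CD-1 mouse liver microsomes at 0.5 mg/mL final in 100 mM phosphate buffer, pH 7.4. Mixture was preincubated with 1 mM NADPH (PBS only for the negative control) for 10 min at 37°C. Reaction was started with test compound at 2 µM final. Aliquots were taken at 0.5, 15, 30, 45 and 60 min into cold methanol with internal standard, centrifuged, and the supernatant analysed by LC-MS/MS.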
(In general: Microsomes from liver hold many membrane-bound enzymes, among them those of drug oxidation.)

Series [2] has as its system MGC-803. The experiment in a line: Induction of ferroptosis in human MGC-803 cells assessed as reduction in mitochondrial cristae at 5 uM incubated for 24 hrs by TEM analysis. It is filed as functional, cell-based. Summed up:
(§1)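 Cell samples prefixed in 3% glutaraldehyde, postfixed in 1% osmium tetroxide, dehydrated through graded acetone (30–100%), embedded in Epon812, cut into 60–90 nm ultrathin sections on copper grids, stained with uranyl acetate 10–15 min and lead citrate 1–2 min at room temperature, examined by TEM.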

The test system of the next series is HCT-116. The series can be described thus: Antiproliferative activity against human HCT-116 cells incubated for 48 hrs by MTT assay. The class given is functional, cell-based. Particulars: HCT-116, 48 h. The method in brief: (§2)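 Monolayer cells in DMEM with 10% FBS, penicillin and streptomycin, 37°C, 5% CO2. Exponentially growing cells were seeded in 96-well plates and exposed to compound for 48 h. MTT was then added for 4 h at 37°C. Medium was removed, formazan dissolved in DMSO, and OD read at 490 nm. Each plate had five replicate wells, and assays were repeated three times per line.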
On the technique in general: Tetrazolium dyes change colour on reduction, which living cells bring about.

The subject of a further series is MDA-MB-231. The series can be described thus: Antiproliferative activity against human MDA-MB-231 cells incubated for 48 hrs by MTT assay. It is filed as functional, cell-based. To be noted: MDA-MB-231, 48 h. Summed up: as §2
Series [3] concerns MGC-803. The series can be described thus: Induction of DNA damage in human MGC-803 cells assessed as increase in phosphorylated H2AX protein level at Ser139 residue at 25 to 50 uM incubated for 24 hrs by Western blot analysis. It is filed as functional, cell-based. To be noted: dose 25-50 µM. Summed up: (§3)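 MGC-803 cells treated 25 or 50 μM for 24 h, lysed in ice-cold 1% SDS/Tris-HCl pH 7.5 buffer with EDTA, NaCl and protease inhibitors, spun 12,000g 18 min. Protein quantified by BCA; 40–50 μg resolved on 10% SDS-PAGE, transferred to PVDF, milk-blocked 2 h, primary antibody overnight, HRP secondary 1 h at RT. ECL detection with densitometry.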

The test system of another series is U-251. The experiment in a line: Antitumor activity against human U-251 cells xenografted in nude mouse assessed as tumor inhibition ratio at 24 mg/kg, ip administered once every two days for 21 days relative to control. It is filed as functional. To be noted: U-251, 504 h, time 21 day. Summed up:
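1×10^6 tumor cells injected s.c. into the right flank of nude mice. At mean tumor volume 60–80 mm³, animals randomized to vehicle or treatment groups (n = 6). Compound in 5% v/v DMSO/saline given i.p. every 2 days. Tumor size and weight recorded; volume = lw²/2 from length and width. Body weight tracked as the systemic toxicity index.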
(In xenograft studies the graft and the host belong to different species.)

In series [4] the test system is MGC-803. The series can be described thus: Induction of cell cycle arrest in human MGC-803 cells assessed as accumulation of cells at S phase at 50 uM incubated for 24 hrs by PI staining based flow cytometry (Rvb=28.00%). The class given is functional.
In series [5] the test system is MGC-803. The experiment in a line: Induction of cell cycle arrest in human MGC-803 cells assessed as accumulation of cells at G2/M phase at 25 uM incubated for 24 hrs by PI staining based flow cytometry (Rvb=12.91%). The class given is functional.
Series [6] has as its system MGC-803. The experiment in a line: Induction of cell cycle arrest in human MGC-803 cells assessed as accumulation of cells at G2/M phase at 100 uM incubated for 24 hrs by PI staining based flow cytometry (Rvb=12.91%). It is filed as functional.
Series [7] in a line: Cytotoxicity against HK-2 cells incubated for 48 hrs by MTT assay. To be noted: human. It is filed as toxicity, cell-based. The method in brief:
as §2

The test system of series [8] is MGC-803. The experiment in a line: Induction of ferroptosis in human MGC-803 cells assessed as appearance of smaller mitochondria at 5 uM incubated for 24 hrs by TEM analysis. It is filed as functional, cell-based. The method in brief:
as §1

For series [9], the system named is MGC-803. The experiment in a line: Induction of cell cycle arrest in human MGC-803 cells assessed as accumulation of cells at G0/G1 phase at 50 uM incubated for 24 hrs by PI staining based flow cytometry (Rvb=59.09%). The class given is functional.
Series [10] deals with calf thymus DNA (Bos taurus). The series can be described thus: Competitive binding affinity to calf thymus DNA in presence of propidium iodide by fluorescence intercalator displacement assay.
Series [11] is described as follows: Toxicity in nude mouse xenografted with human U-251 cells assessed as pathological changes in heart at 24 to 48 mg/kg, ip administered once every two days for 21 days by H and E staining based analysis. The class given is organism-based. Particulars: in vivo, 504 h, dose 24-48 mg/kg, time 21 day. Summed up: (§4)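 Nude mice carrying s.c. xenografts (1×10^6 cells, right flank) randomized at 60–80 mm³ (n = 6), dosed i.p. every 2 days in 5% v/v DMSO/saline. Major organs examined by H&E staining at 200× magnification.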

Series [12] deals with MGC-803. The experiment in a line: Antiproliferative activity against human MGC-803 cells incubated for 48 hrs by MTT assay. It is filed as functional, cell-based. Particulars: MGC-803, 48 h. Summed up: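 Cells kept as monolayers in DMEM with 10% FBS, streptomycin and penicillin, 37°C, 5% CO₂. Exponentially growing cells seeded in 96-well plates, exposed 48 h, then MTT (10 mg/mL stock) for 4 h at 37°C. Medium removed, formazan dissolved in DMSO, OD read at 490 nm. Five wells per condition; each cell line run three times.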

The test system of series [13] is MGC-803. The series can be described thus: Induction of cell cycle arrest in human MGC-803 cells assessed as accumulation of cells at S phase at 100 uM incubated for 24 hrs by PI staining based flow cytometry (Rvb=28.00%). The class given is functional.
Series [14] in a line: Toxicity in nude mouse xenografted with human MGC-803 cells assessed as pathological changes in heart at 12 to 48 mg/kg, ip administered once every two days for 21 days by H and E staining based analysis. The class given is organism-based. Particulars: in vivo, 504 h, dose 12-48 mg/kg, time 21 day. The method in brief:
as §4

The subject of series [15] is MGC-803. The series can be described thus: Induction of ferroptosis in human MGC-803 cells assessed as reduction of GPX4 protein expression level at 25 to 50 uM incubated for 24 hrs by Western blot analysis. To be noted: dose 25-50 µM. The class given is functional, cell-based. The method in brief: as §3
For series [16], the system named is MGC-803. The series can be described thus: Induction of cell cycle arrest in human MGC-803 cells assessed as accumulation of cells at G0/G1 phase at 25 uM incubated for 24 hrs by PI staining based flow cytometry (Rvb=59.09%). The class given is functional.
Series [17] concerns MGC-803. The series can be described thus: Induction of cell cycle arrest in human MGC-803 cells assessed as accumulation of cells at S phase at 25 uM incubated for 24 hrs by PI staining based flow cytometry (Rvb=28.00%). The class given is functional.
The subject of series [18] is MGC-803. The series can be described thus: Induction of cell cycle arrest in human MGC-803 cells assessed as accumulation of cells at G2/M phase at 50 uM incubated for 24 hrs by PI staining based flow cytometry (Rvb=12.91%). It is filed as functional.
For series [19], the system named is MGC-803. The series can be described thus: Induction of ferroptosis in human MGC-803 cells assessed as increase in intracellular lipid peroxide and ROS level by measuring increase in green fluorescence intensity at 50 uM incubated for 24 hrs by BODIPY 581/591 C11 staining based confocal microscopic analysis. The class given is functional, cell-based.
Series [20] is described as follows: Toxicity in nude mouse xenografted with human U-251 cells assessed as pathological changes in lung at 24 to 48 mg/kg, ip administered once every two days for 21 days by H and E staining based analysis. The class given is organism-based. Particulars: in vivo, 504 h, dose 24-48 mg/kg, time 21 day. Summed up: as §4

Structures are written as SMILES. Activity calls are given as the source filed them.

In general, half-life refers to the time needed for the level to fall by half in the phase considered. A word on the IC50: it is the midpoint of a concentration-inhibition curve. High values mean lower potency, low ones higher potency. As usually defined, the inhibition in vivo is the share of the control response that was lost under treatment.

Consider `CN(C)CCN1C(=O)c2cccc3c(N4CCN(C(=O)CCOCCOCCOCCOCCNC(=O)CCCCC5SCC6NC(=O)NC65)CC4)ccc(c23)C1=O` (stereo not drawn), for which the half-life at 2 µM in series [1] came out at 36.6 min. Also, the outcome (with MGC-803 [2]; in the series on MGC-803 [3]; in the series with MGC-803 [8]; in series [10]; in the series on MGC-803 [15]; in the series with MGC-803 [19]) was Active. The IC50 with HCT-116, with MDA-MB-231 and in the series on MGC-803 [12] was greater than 50 µM throughout. The inhibition in vivo at 24 mg/kg in the series with U-251 is 74.8%. For the same compound, the Activity was 40.58% in the series on MGC-803 [4]; 23.3% in the series with MGC-803 [5]; 18.57% with MGC-803 [6]; 33.17% in the series with MGC-803 [9]; “Non-Toxic” in series [11]; 41.72% in the series on MGC-803 [13]. Moreover, the Activity result in series [14] is given as “Non-Toxic”; in the series with MGC-803 [16], 53.99%; with MGC-803 [17] it was 22.7%; in the series on MGC-803 [18], 26.25%; in [20], “Non-Toxic”. This compound also had an IC50 at 48 h in series [7] greater than 50 µM.

(Values after ChEMBL document CHEMBL5532699, “Design, docking optimization, and evaluation of biotin-PEG4-1,8-naphthalimide as a potent and safe antitumor agent with dual targeting of ferroptosis and DNA” (RSC Med Chem, 2024).)
